Usually IC50 stands for the midpoint of a concentration-inhibition curve. Low values mean greater potency in that assay, high ones weaker potency in that assay.

Results on twelve compounds are retold here after ChEMBL document CHEMBL1142228, “Alternative chemical modifications reverse the binding orientation of a pharmacophore scaffold in the active site of macrophage migration inhibitory factor” (J Biol Chem, 2007).

Molecules are shown by their SMILES.

Transcription factor p65 (Mus musculus), sequence (Q04207 whole entry, looked up): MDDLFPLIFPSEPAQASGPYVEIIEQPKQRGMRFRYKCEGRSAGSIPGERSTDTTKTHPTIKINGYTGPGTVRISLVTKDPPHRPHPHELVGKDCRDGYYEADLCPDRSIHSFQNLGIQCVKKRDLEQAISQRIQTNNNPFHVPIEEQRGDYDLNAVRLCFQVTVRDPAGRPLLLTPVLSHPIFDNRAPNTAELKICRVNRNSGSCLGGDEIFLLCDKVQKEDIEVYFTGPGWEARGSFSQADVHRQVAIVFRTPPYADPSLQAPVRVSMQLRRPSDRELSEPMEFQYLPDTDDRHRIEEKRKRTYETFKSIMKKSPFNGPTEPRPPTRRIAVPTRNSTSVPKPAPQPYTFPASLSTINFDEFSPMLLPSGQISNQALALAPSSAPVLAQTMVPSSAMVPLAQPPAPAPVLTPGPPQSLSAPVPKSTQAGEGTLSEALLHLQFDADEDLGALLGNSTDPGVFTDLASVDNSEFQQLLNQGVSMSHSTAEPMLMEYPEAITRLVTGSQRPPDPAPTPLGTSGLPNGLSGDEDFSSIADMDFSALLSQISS

The subject of the first experiment is Mus musculus. In words: Increase in survival rate in cecal ligation and puncture-induced peritonitis mouse model administered twice a day after 24 hrs of sepsis induction at 3.5 mg/kg, ip for 3 days. Format: functional. The note with it: route intraperitoneal. The essentials:
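Mice anaesthetised with ketamine 100 mg/kg plus xylazine 8 mg/kg im. Cecum ligated below the ileocecal valve and punctured once with a 22-gauge needle. Post-surgery: Premaxin 0.5 mg/kg sc and saline 20 ml/kg sc. Dosing ip in 20% aqueous DMSO vehicle began 24 h post-CLP, twice daily for 3 days. n = 13 per group; survival followed 2 weeks.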
Take `O=C(O/N=C/c1ccc(O)cc1)C1CCCCC1`: the survival at 3.5 mg/kg was found to be 70%.

A further experiment deals with T1, Macrophage migration inhibitory factor (Homo sapiens, UniProt P14174).
T1 sequence (P14174 whole entry): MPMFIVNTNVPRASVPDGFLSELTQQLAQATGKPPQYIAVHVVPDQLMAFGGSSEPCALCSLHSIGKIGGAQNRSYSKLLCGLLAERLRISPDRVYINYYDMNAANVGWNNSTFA
In words: Inhibition of MIF-mediated dopachrome tautomerase activity.
Conditions: not given
The essentials:
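l-Dopachrome methyl ester substrate (2.4 mm prepared stock, from sodium periodate oxidation of l-3,4-dihydroxyphenylalanine methyl ester) added to recombinant MIF (50 nm) in 50 mm potassium phosphate, pH 6, 0.5 mm EDTA at room temperature.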
Compound `CC(=O)O/N=C/c1ccc(O)cc1` gave an IC50 of 147 µM.
Still for that read-out and setting: the same measure for `CC(C)(C)CC(=O)O/N=C/c1ccc(O)cc1`: 7 µM.
Same read-out and setting: the same measure for `CC(C)CC(=O)O/N=C/c1ccc(O)cc1`: 7 µM; for `CC(C)C(=O)O/N=C/c1ccc(O)cc1`: 25 µM.
On the same count and under the same terms, for `O=C(CCC1CCCCC1)O/N=C/c1ccc(O)cc1` the value was 3 µM; for `O=C(O/N=C/c1ccc(O)cc1)C1CCCC1`, 4 µM; for `O=C(O/N=C/c1ccc(O)cc1)C1CCC1`, 11 µM.
On to `CC(C)(C)C(=O)O/N=C/c1ccc(O)cc1`, for which it took 113 µM to reach half-maximal inhibition (IC50).
With `CCCCC(=O)O/N=C/c1ccc(O)cc1`, the concentration for half-maximal inhibition (IC50) turned out to be 14.5 µM.
Still for that read-out and setting: for `O=C(O/N=C/c1ccc(O)cc1)C1CC=CCC1` (stereo not drawn) the value was 3.4 µM; for `O=C(O/N=C/c1ccc(O)cc1)c1ccccc1`, 7 µM.

Another experiment addresses Transcription factor p65 (Mus musculus) (UniProt Q04207). In words: Inhibition of NF-kappaB activation in LPS-induced mouse RAW264.7 cells by electrophoretic mobility shift assay.
Conditions: not given
`O=C(O/N=C/c1ccc(O)cc1)C1CCCCC1`: the Activity result is “Dose-dependent effect”.
